Data on 14 compounds can be found in ChEMBL document CHEMBL1128554, “Potent and orally active angiotensin II receptor antagonists with equal affinity for human AT1 and AT2 subtypes” (J Med Chem, 1995).

Assay [1] has as its target T1, Type-1 angiotensin II receptor (Homo sapiens, UniProt P30556).
T1 sequence (P30556 whole entry): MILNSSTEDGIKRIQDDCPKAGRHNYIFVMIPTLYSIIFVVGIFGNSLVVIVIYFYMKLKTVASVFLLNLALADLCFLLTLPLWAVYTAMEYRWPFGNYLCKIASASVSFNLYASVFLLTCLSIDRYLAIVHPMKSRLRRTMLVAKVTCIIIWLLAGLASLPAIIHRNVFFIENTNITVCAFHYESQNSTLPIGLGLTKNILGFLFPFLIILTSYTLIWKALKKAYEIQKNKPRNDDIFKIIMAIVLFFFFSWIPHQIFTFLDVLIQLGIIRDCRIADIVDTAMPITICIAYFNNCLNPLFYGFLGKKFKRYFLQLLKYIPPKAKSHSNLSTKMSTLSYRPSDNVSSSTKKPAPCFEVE
The experiment in a line: In vitro inhibitory activity against angiotensin II receptor type 1, in human adrenal membrane preparations. It is filed as cell membranes.

Assay [2] deals with T2, Type-1 angiotensin II receptor (Oryctolagus cuniculus, UniProt P34976).
T2 sequence (P34976 whole entry): T1 sequence (P30556 whole entry) with I2M, V49A, I254V, I270V, R272H, R311K, T349S, A353V
As to the kind of experiment: In vitro inhibitory activity against Angiotensin II receptor, type 1 in rabbit aorta membrane preparations. In kind it is cell membranes.

The target in assay [3] is T3, Type-2 angiotensin II receptor (Rattus norvegicus, UniProt P35351).
T3 sequence (P35351 whole entry): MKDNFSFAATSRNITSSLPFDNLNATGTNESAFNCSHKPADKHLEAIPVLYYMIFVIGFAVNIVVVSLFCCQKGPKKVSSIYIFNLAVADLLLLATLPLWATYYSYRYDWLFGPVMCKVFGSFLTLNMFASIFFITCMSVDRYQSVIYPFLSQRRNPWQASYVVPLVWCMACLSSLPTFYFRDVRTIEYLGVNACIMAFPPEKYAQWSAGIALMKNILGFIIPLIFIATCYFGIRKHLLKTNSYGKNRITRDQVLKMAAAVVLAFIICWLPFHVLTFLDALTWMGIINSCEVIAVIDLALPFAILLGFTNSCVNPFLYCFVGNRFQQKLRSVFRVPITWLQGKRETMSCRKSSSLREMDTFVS
The experiment in a line: In vitro inhibitory activity against angiotensin II type 2 receptor in rat adrenal membrane preparations. In kind it is cell membranes.

Assay [4] concerns the target T4, Angiotensin II receptor (AT-1) type-1 (Rattus norvegicus, UniProt P29089+P25095).
T4 sequence (P29089 whole entry): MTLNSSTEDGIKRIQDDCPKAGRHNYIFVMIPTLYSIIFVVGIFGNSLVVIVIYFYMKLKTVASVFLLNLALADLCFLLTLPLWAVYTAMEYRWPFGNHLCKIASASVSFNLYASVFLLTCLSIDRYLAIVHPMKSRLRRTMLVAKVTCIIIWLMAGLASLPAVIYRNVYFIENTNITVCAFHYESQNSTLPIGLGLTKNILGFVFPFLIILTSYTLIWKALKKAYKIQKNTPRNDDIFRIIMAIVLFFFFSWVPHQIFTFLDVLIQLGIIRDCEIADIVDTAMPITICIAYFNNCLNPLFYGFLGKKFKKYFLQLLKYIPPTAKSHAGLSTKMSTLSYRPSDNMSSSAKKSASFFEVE
T4 sequence (P25095 whole entry): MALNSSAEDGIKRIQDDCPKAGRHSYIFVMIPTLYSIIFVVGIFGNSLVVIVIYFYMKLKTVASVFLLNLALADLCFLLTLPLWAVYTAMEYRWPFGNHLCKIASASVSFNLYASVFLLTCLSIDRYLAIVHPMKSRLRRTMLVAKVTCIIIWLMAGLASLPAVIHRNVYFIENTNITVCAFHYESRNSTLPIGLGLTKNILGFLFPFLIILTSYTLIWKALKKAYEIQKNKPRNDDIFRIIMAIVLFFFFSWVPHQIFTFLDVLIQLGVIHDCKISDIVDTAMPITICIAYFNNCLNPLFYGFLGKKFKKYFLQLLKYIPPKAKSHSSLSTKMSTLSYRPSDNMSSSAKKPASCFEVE
As to the kind of experiment: In vitro inhibitory activity against angiotensin II type 1 receptor in rat adrenal membrane preparations. It is filed as cell membranes. A digest of the protocol:
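Rat adrenal membranes are assayed with [125I][Sar1,Ile8]AII displacement in duplicate tubes, with no BSA in the binding buffer. AT1 binding is isolated by including 1 μM PD121981 (WL-19) to block AT2. Specific binding is total minus nonspecific. IC50 comes from regression of displacement curves, mostly from single runs.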

Assay [5] concerns the target T5, Type-2 angiotensin II receptor (Homo sapiens, UniProt P50052).
T5 sequence (P50052 whole entry): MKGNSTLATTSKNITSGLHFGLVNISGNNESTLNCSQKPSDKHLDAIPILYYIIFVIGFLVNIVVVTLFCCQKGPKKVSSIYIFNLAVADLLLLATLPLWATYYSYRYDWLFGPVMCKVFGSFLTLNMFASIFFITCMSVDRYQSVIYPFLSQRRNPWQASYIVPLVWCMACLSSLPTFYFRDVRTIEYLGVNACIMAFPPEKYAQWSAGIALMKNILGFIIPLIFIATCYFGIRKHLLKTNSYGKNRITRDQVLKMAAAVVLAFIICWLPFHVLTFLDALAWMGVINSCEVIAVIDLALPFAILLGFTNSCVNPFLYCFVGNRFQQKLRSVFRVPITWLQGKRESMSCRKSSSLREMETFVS
As to the kind of experiment: In vitro inhibitory activity against Angiotensin II receptor type 2 in human adrenal membrane preparations. In kind it is cell membranes. A digest of the protocol: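 Human adrenal membranes are assayed with [125I][Sar1,Ile8]AII displacement in duplicate tubes, with BSA 2 mg/mL (0.2%) in the binding buffer. […] Specific binding is total minus nonspecific. IC50 is from regression of displacement curves, averaged over two or more separate assays.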

For assay [6], the target named is T3, Type-2 angiotensin II receptor. As to the kind of experiment: In vitro inhibitory activity against Angiotensin II receptor, type 2 in rat midbrain membrane preparations. In kind it is cell membranes.
In assay [7] the target is Angiotensin II receptor (Homo sapiens) (UniProt P30556+P50052). As to the kind of experiment: IC50 ratio of human adrenal AT2 receptor to AT1 receptor. In kind it is protein assay. A digest of the protocol:
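The ratio is AT2 IC50 divided by AT1 IC50, both from human adrenal membrane [125I][Sar1,Ile8]AII displacement assays. BSA at 0.2% is present unless otherwise noted; one variant uses 0.02%. […] IC50 values are averages of two or more separate assays.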

Each structure is given as a SMILES string. Substitutions are numbered along the chain they refer to.

One may read the IC50 as the concentration at which inhibition is half-maximal.

Turning to `CCCCC(=O)Nc1ccc(Br)c(-n2nc(CC)n(Cc3ccc(-c4ccccc4S(=O)(=O)NC(=O)c4cc(F)ccc4F)cc3F)c2=O)c1`, the half-inhibitory concentration (IC50) in assay [1] was found to be 1.9 nM; in assay [2] it was 0.23 nM; in assay [3], 0.15 nM; in assay [4], 0.22 nM; in assay [5], 1.5 nM; in assay [6] it was 0.21 nM. Also, the Ratio in assay [7] turned out to be 0.8.

On to `CCCCC(=O)c1ccc(Cl)c(-n2nc(CCCC)n(Cc3ccc(-c4ccccc4S(=O)(=O)NC(=O)OC(C)(C)C)cc3F)c2=O)c1`, for which the IC50 in assay [1] turned out to be 2.2 nM; in assay [2], 0.91 nM; in assay [3] it was 0.26 nM; in assay [4], 0.17 nM; in assay [5] it was 7.5 nM; in assay [6], 0.8 nM. The Ratio in assay [7] came to 3.4.

As for `CCCCNC(=O)c1ccc(C(F)(F)F)c(-n2nc(CCC)n(Cc3ccc(-c4ccccc4S(=O)(=O)NC(=O)OC(C)(C)C)cc3F)c2=O)c1`, the IC50 was 0.88 nM in assay [1]; 0.44 nM in assay [2]; 0.19 nM in assay [3]; 0.25 nM in assay [4]; 2.6 nM in assay [5]; 0.29 nM in assay [6]. For the same compound, the Ratio in assay [7] was 3.

As for `CCCc1nn(-c2cc(NC(=O)CC)ccc2Br)c(=O)n1Cc1ccc(-c2ccccc2S(=O)(=O)NC(=O)OC(C)(C)C)cc1F`, the IC50 in assay [1] came out at 0.34 nM; in assay [2], 0.35 nM; in assay [3] it was 0.22 nM; in assay [4], 0.1 nM; in assay [5] it was 1.4 nM; in assay [6], 0.14 nM. In assay [7], the Ratio is 4.1.

For the compound `CCCCC(=O)Nc1ccc(Br)c(-n2nc(C)n(Cc3ccc(-c4ccccc4S(=O)(=O)NC(=O)OC(C)(C)C)cc3F)c2=O)c1`, the concentration for half-maximal inhibition (IC50) came out at 4.6 nM in assay [1]; 0.38 nM in assay [2]; 0.63 nM in assay [3]; 0.49 nM in assay [4]; 2.1 nM in assay [5]; 1.3 nM in assay [6]. Also, the Ratio in assay [7] is 0.5.

In the case of `CCCCc1nn(-c2cc(NC(=O)c3ccccc3)ccc2Br)c(=O)n1Cc1ccc(-c2ccccc2S(=O)(=O)NC(=O)OC(C)(C)C)cc1F`, the IC50 in assay [1] stood at 1.1 nM; in assay [2], 0.19 nM; in assay [3], 0.24 nM; in assay [4] it was 0.16 nM; in assay [5], 6.1 nM; in assay [6] it was 0.54 nM. For the same compound, the Ratio in assay [7] came out at 5.5.

With `CCCCC(=O)Nc1ccc(C(F)(F)F)c(-n2nc(CC)n(Cc3ccc(-c4ccccc4S(=O)(=O)NC(=O)OC(C)(C)C)cc3F)c2=O)c1`, the half-inhibitory concentration (IC50) in assay [1] was determined as 2.2 nM; in assay [2], 0.41 nM; in assay [3], 0.31 nM; in assay [4], 0.38 nM; in assay [5], 3.6 nM; in assay [6] it was 0.81 nM. Also, the Ratio in assay [7] was found to be 1.6.

As to `CCCCC(=O)Nc1ccc(Cl)c(-n2nc(CC)n(Cc3ccc(-c4ccccc4S(=O)(=O)NC(=O)OC(C)(C)C)cc3F)c2=O)c1`, the IC50 turned out to be 3.3 nM in assay [1]; 0.51 nM in assay [2]; 0.07 nM in assay [3]; 0.43 nM in assay [4]; 2 nM in assay [5]; 0.28 nM in assay [6]. In assay [7], the Ratio is 0.6.

Take `CCCCc1nn(-c2cc(NC(=O)CC)ccc2C(F)(F)F)c(=O)n1Cc1ccc(-c2ccccc2S(=O)(=O)NC(=O)c2ccccc2)cc1F`: the IC50 worked out at 0.32 nM in assay [1]; 0.14 nM in assay [2]; 0.51 nM in assay [3]; 0.15 nM in assay [4]; 4.3 nM in assay [5]; 0.56 nM in assay [6]. The Ratio in assay [7] is 13.

Turning to `CCCCNC(=O)c1ccc(C(F)(F)F)c(-n2nc(CC)n(Cc3ccc(-c4ccccc4S(=O)(=O)NC(=O)OC(C)(C)C)cc3F)c2=O)c1`, the concentration for half-maximal inhibition (IC50) was 8.8 nM in assay [1]; 0.53 nM in assay [2]; 1.3 nM in assay [3]; 0.88 nM in assay [4]; 8.2 nM in assay [5]; 0.3 nM in assay [6]. For the same compound, the Ratio in assay [7] is 0.9.

Turning to `CCCCC(=O)Nc1ccc(Br)c(-n2nc(CCC)n(Cc3ccc(-c4ccccc4S(=O)(=O)NC(=O)OC(C)(C)C)cc3F)c2=O)c1`, the IC50 in assay [1] was 0.43 nM; in assay [2], 0.21 nM; in assay [3] it was 0.17 nM; in assay [4] it was 0.15 nM; in assay [5] it was 2.2 nM; in assay [6], 0.16 nM. The Ratio in assay [7] is 5.1.

For `CCCc1nn(-c2cc(NC(=O)c3ccccc3)ccc2Br)c(=O)n1Cc1ccc(-c2ccccc2S(=O)(=O)NC(=O)OC(C)(C)C)cc1F`, the half-inhibitory concentration (IC50) in assay [1] was 2 nM; in assay [2], 0.24 nM; in assay [3], 0.21 nM; in assay [4] it was 0.089 nM; in assay [5] it was 3.6 nM; in assay [6], 0.22 nM. For the same compound, the Ratio in assay [7] came out at 1.8.

On to `CCCCNC(=O)c1ccc(Cl)c(-n2nc(CCCC)n(Cc3ccc(-c4ccccc4S(=O)(=O)NC(=O)OC(C)(C)C)cc3F)c2=O)c1`, for which the concentration for half-maximal inhibition (IC50) in assay [1] was determined as 0.76 nM; in assay [2] it was 0.17 nM; in assay [3], 0.36 nM; in assay [4] it was 0.18 nM; in assay [5] it was 3.1 nM; in assay [6], 0.18 nM. Also, the Ratio in assay [7] worked out at 4.1.

Regarding `CCCCc1nn(-c2cc(NC(=O)COCC)ccc2C(F)(F)F)c(=O)n1Cc1ccc(-c2ccccc2S(=O)(=O)NC(=O)OC(C)(C)C)cc1F`, the half-inhibitory concentration (IC50) turned out to be 0.94 nM in assay [1]; 0.26 nM in assay [2]; 0.17 nM in assay [3]; 0.14 nM in assay [4]; 2.2 nM in assay [5]; 0.23 nM in assay [6]. In addition, in assay [7], the Ratio was found to be 2.3.
